Screens (PubChem BioAssay)
DNMT1 inh = DNMT1 (human) enzyme inhibition; P26358; DNMT1 molecular beacon, Hinp1I cleavage, fluorescence; inhibition (reported as % activation of signal), % at 10 µM; 0.83% of 360,000 active; AID 588458; in the data active means inhibition above about 50%
NS3 helicase inh = inhibitors of Hepatitis C virus NS3 helicase | inhibition, % at 10.9 µM | 0.56% of 290,000 active | AID 1800 | NS3 helicase DNA unwinding, Cy5 molecular beacon fluorescence;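 active means inhibition above the mean of all tested compounds plus 3 SD, set per campaign, cut at about 35% in these data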
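Material: hepatitis C virus NS3 helicase domain fragment enzyme; measured by: Cy5 fluorescence, 0 and 60 min reads; control set: DMSO and thioflavine S; incubation: 60 min unwinding reaction at 25 °C after ATP addition; read-out basis: % inhibition from 60/0 min fluorescence ratio, DMSO 0%, thioflavine S 100%; repeats: singlicate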
Pemphigus Ab inh = blocks pemphigus antibody binding to human desmoglein-3; P32926; DSG3-coupled beads, scFv-anti-DSG3-GFP binding, flow cytometry; active compounds read low; binding (percent of control), % at 10 µM; 0.48% of 310,000 active; AID 588358;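 active means binding more than 3 SD below its plate's average and above zero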;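 further: hits lower antibody fragment binding to DSG3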
Target sequence (P32926 whole entry, looked up, the tested form may be a part): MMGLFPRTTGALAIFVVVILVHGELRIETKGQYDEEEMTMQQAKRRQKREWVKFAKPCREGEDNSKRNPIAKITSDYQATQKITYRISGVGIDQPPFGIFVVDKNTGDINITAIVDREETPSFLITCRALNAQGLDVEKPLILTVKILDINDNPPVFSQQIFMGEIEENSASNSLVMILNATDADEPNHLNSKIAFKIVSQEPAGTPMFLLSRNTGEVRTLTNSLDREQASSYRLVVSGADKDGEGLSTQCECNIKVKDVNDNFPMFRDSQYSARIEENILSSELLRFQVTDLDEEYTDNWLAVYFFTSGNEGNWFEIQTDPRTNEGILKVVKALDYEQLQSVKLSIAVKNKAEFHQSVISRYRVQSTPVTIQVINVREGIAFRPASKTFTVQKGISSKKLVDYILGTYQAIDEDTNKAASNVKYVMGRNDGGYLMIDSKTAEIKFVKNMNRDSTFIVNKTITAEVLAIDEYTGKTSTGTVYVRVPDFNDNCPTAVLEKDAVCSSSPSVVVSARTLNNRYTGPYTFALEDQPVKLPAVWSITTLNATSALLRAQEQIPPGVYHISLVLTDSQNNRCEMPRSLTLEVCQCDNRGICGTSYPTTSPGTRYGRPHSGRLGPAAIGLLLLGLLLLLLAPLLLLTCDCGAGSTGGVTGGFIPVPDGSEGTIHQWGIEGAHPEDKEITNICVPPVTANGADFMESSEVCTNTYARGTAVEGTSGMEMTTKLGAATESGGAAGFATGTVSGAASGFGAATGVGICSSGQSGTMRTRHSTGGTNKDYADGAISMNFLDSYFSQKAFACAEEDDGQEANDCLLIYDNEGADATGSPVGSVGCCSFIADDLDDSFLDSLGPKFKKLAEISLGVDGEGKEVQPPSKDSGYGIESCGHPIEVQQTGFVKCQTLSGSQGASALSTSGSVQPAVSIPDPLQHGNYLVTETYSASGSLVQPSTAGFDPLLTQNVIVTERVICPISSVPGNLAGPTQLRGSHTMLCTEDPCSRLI
MBD2 DNA inh = blocks human MBD2 binding to methylated DNA | Q9UBB5 | TR-FRET, MBD2 binding to methylated oligonucleotide | inhibition, % at 4.4 µM | 0.31% of 370,000 active; in the data active means inhibition above about 13%
UHRF1 MBD2 ctr = blocks human UHRF1 binding to methylated DNA; Q96T88; UHRF1 binding to methylated oligo, TR-FRET; inhibition, % at 4.4 µM; 0.75% of 370,000 active; in the data active means inhibition above about 21%;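 further: UHRF1 SRA domain binding a hemimethylated CpG hairpin DNA probe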
SUMO1-SIM PPI = alters human SUMO1 binding to SIM partners | SUMO1 binding to a labelled peptide, TR-FRET, 1 h | inhibition, % at 20 µM | 0.33% of 360,000 active; in the data active means inhibition above about 37%
DNMT1 inh conf = DNMT1 inhibition confirmation, single concentration; inhibition, % at 10 µM; shares compounds with DNMT1 inh; 8% of 2,300 active; DNMT1 molecular beacon HinP1I cleavage, fluorescence;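 active means average inhibition of at least 30% in the single-concentration confirmation test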
Beacon interf = shows spectral interference in the DNMT1 beacon assay; shares compounds with DNMT1 inh; DNMT1 molecular beacon spectral interference counterscreen, fluorescence 485/520; activation (fluorescence interference), % at 10 µM; 1% of 2,300 active;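 active means activation of at least 30% at 10 µM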;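 further: DNMT1 catalytic domain with a HinP1I cleavage step and a FAM/dabcyl DNA beacon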
Each line names hits and unclear results; the compound was inactive in the other large screens (follow-up assays come after a bar, where shown). Hits are enriched below; roughly 2.5% of the tested compounds scored in any of these assays.

Nc1ccn([C@@H]2O[C@H](CNCc3cnc(N4CCOCC4)nc3)[C@@H](O)[C@H]2O)c(=O)n1	none (no result: NS3 helicase inh)
N#Cc1c(NC(=O)CSc2ncnc3sccc23)oc(-c2ccco2)c1-c1ccco1	DNMT1 inh 92 | DNMT1 inh conf inactive | Beacon interf inactive
CCCC1Nc2ccc(C(=O)O)cc2C2C=CCC12 (stereo not drawn)	none (no result: MBD2 DNA inh, UHRF1 MBD2 ctr)
COc1cccc(CN=CC2=C(O)CC(C)(C)CC2=O)c1OC	none
Cn1c(SCC(=O)NCc2ccccc2)nc2ccccc21	none
CCCCn1c(NC(=O)CC)c(C#N)c2nc3ccccc3nc21	DNMT1 inh 74 (no result: Pemphigus Ab inh) | DNMT1 inh conf inactive | Beacon interf inactive
COc1ccc(NC(=O)CN(C)C(=O)c2ccc(S(=O)(=O)Nc3ccccc3C)cc2)cc1	none (no result: NS3 helicase inh)
O=C(Cc1cccs1)Nc1ccc(S(=O)(=O)N2CCCCC2)cc1	DNMT1 inh 57 | DNMT1 inh conf inactive | Beacon interf inactive
Cn1ncn2c(=O)c3c(nc12)-c1ccccc1CC31CCCC1	DNMT1 inh 85 | DNMT1 inh conf inactive | Beacon interf inactive
COc1ccc(C(=O)N(C)Cc2nc3ccccc3c(=O)[nH]2)cc1S(=O)(=O)N1CCCC1	Pemphigus Ab inh inconclusive (no result: NS3 helicase inh)
C[n+]1cccc2c(Br)ccc([O-])c21	DNMT1 inh 83.8, SUMO1-SIM PPI 49.0 | DNMT1 inh conf inactive | Beacon interf inactive
COc1cc(C(=O)OC(C)C(=O)NC2CCCCC2C)c([N+](=O)[O-])cc1OC (stereo not drawn)	none (no result: NS3 helicase inh)
O=C(O)C1CSC(c2ccco2)N1 (stereo not drawn)	DNMT1 inh 97, MBD2 DNA inh 34, UHRF1 MBD2 ctr 65 | DNMT1 inh conf inactive | Beacon interf inactive
O=C(NCC(c1ccco1)N1CCCC1)c1ccc(S(=O)(=O)Nc2ccccc2Cl)cc1 (stereo not drawn)	none (no result: NS3 helicase inh, Pemphigus Ab inh)
C[C@@H]1Cn2cnc(C(=O)N[C@@H](C)c3ccccc3)c2C(=O)N1	none (no result: NS3 helicase inh, Pemphigus Ab inh)
COc1ccc(C2CC(c3cccc([N+](=O)[O-])c3)=NN2/C(C)=C/C(C)=O)cc1 (stereo not drawn)	DNMT1 inh 57 (no result: NS3 helicase inh) | DNMT1 inh conf inactive | Beacon interf inactive
COc1cc(C2/C(=C(\O)c3ccc4c(c3)OCCO4)C(=O)C(=O)N2Cc2ccco2)ccc1O (stereo not drawn)	none (no result: Pemphigus Ab inh)
CC(C)CNC(=O)OCc1cn(Cc2ccccc2Cl)nn1	none (no result: DNMT1 inh, NS3 helicase inh, Pemphigus Ab inh, SUMO1-SIM PPI)
Cn1c(SCC(=O)c2cc(Cl)c(Cl)s2)nnc1-c1ccco1	DNMT1 inh 51.9 | DNMT1 inh conf inactive | Beacon interf inactive
C=CCn1c(=O)c(C(=O)NC(C)c2ccccc2)c(O)c2ccccc21 (stereo not drawn)	DNMT1 inh 83.7 | DNMT1 inh conf inactive | Beacon interf inactive
CCOc1ccc(/C=N/N(C)c2ccccc2)cc1OC	none
CCOc1ccc(S(=O)(=O)N2CCOCC2)cc1NC(=O)CN1C(=O)NC(C)(c2ccc(C)cc2)C1=O (stereo not drawn)	none (no result: NS3 helicase inh)
C/C=C/C=C/C(=O)N1CC2(CC(c3cccc(NC(=O)CCCCC)c3)=NO2)C[C@H]1C(N)=O (stereo partly drawn)	DNMT1 inh 66 (no result: NS3 helicase inh) | DNMT1 inh conf inactive | Beacon interf inactive
COC(=O)CCCC(=O)N1CCCC(N(C)CCc2ccccc2)C1 (stereo not drawn)	none
CC[n+]1c(/C=C2\C=C(C)CC(C)(C)C2)sc2ccccc21	none
CC1CCCCN1S(=O)(=O)c1ccc(S(=O)(=O)N2CCN(c3ccc(F)cc3)CC2)cc1 (stereo not drawn)	DNMT1 inh 52 | DNMT1 inh conf inactive | Beacon interf inactive
Cc1cc(C)cc(NC(=O)CC23CC4CC(C2)CC(n2nnc(C)n2)(C4)C3)c1	none
C[C@@H](NC(=O)c1ncn2c1c(=O)[nH]c1ccc(Br)cc12)c1ccccc1	DNMT1 inh 93.0 (no result: NS3 helicase inh) | DNMT1 inh conf inactive | Beacon interf inactive
O=Cc1cccc(OCc2cn(CC(=O)c3ccc(O)cc3)nn2)c1	DNMT1 inh 57.7, UHRF1 MBD2 ctr 23.9 (no result: NS3 helicase inh) | DNMT1 inh conf inactive | Beacon interf inactive
CCCCCCC(=O)Nc1ccc(C(=O)N/N=C/c2cccnc2)cc1	none
NC(=O)CC(NC(=O)c1ccccc1)c1ccc(N2CCC(Br)CC2)c([N+](=O)[O-])c1 (stereo not drawn)	none (no result: NS3 helicase inh)
